Measured values: ChEMBL document CHEMBL2157987, “Benzimidazole bearing oxadiazole and triazolo-thiadiazoles nucleus: design and synthesis as anticancer agents” (2012)

Key:
Type in all cases: functional
HOP-92 = experiment: Cytotoxicity against human HOP92 cells after 48 hrs by SRB assay; settings: HOP-92, 48 h
Procedure, shortened: (§1)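 Five-dose NCI-60 panel screen: cells grown in RPMI 1640 with 5% FBS and 2 mM L-glutamine, preincubated 24 h at 37 °C, 5% CO2. Five 10-fold dilutions, 0.01–100 µM, applied for 48 h. Fixed with cold TCA (10% final), stained with 0.4% SRB, absorbance read at 515 nm. GI50, TGI and LC50 were taken from log concentration versus % growth curves using time-zero plates.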

MCF7 = experiment: Cytotoxicity against human MCF7 cells after 48 hrs by SRB assay; settings: MCF7, 48 h; procedure, shortened: as §1
KM12 = experiment: Cytotoxicity against human KM12 cells after 48 hrs by SRB assay; settings: KM12, 48 h; procedure, shortened: as §1
SNB-19 = experiment: Cytotoxicity against human SNB19 cells after 48 hrs by SRB assay; settings: SNB-19, 48 h
Procedure, shortened: (§2)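 Cells were grown in RPMI 1640 with 5% FBS and 2 mM L-glutamine, then held 24 h at 37 °C and 5% CO2 before dosing. TCA-fixed time-zero plates were kept. Compound was dissolved in DMSO and given at five 10-fold dilutions for 48 h. Cells were fixed with cold TCA (10% final), stained with 0.4% SRB and read at 515 nm. GI50, TGI and LC50 came from Ti/Tz/control growth formulas.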

SNB-75 = experiment: Cytotoxicity against human SNB75 cells after 48 hrs by SRB assay; settings: SNB-75, 48 h; procedure, shortened: as §2
HOP-62 = experiment: Cytotoxicity against human HOP62 cells after 48 hrs by SRB assay; settings: HOP-62, 48 h; procedure, shortened: as §1
HCT-15 = experiment: Cytotoxicity against human HCT15 cells after 48 hrs by SRB assay; settings: HCT-15, 48 h; procedure, shortened: as §1
NCI-H522 = experiment: Cytotoxicity against human NCI-H522 cells after 48 hrs by SRB assay; settings: NCI-H522, 48 h; procedure, shortened: as §1
OVCAR-8 = experiment: Cytotoxicity against human OVCAR8 cells after 48 hrs by SRB assay; settings: OVCAR-8, 48 h; procedure, shortened: as §1
SK-MEL-5 = experiment: Cytotoxicity against human SK-MEL-5 cells after 48 hrs by SRB assay; settings: SK-MEL-5, 48 h; procedure, shortened: as §1
NCI/ADR-RES = experiment: Cytotoxicity against human NCI/ADR-RES cells after 48 hrs by SRB assay; procedure, shortened: as §1
[1] = read-out: LC50 (the source's name)
[2] = read-out: pLC50 (the source's name) (converted)

With `Nc1cc(Br)c(-c2nnc(CCC(=O)c3nc4ccccc4[nH]3)o2)c(Br)c1` the GI50 (HOP-92) was 0.501 µM, the CC50 (HOP-92; [1]) was greater than 100 µM and the TGI (HOP-92; read-out: TGI) was 19.9 µM. It also gave a CC50 (HOP-92; [2]) greater than 100 µM, a TGI (HOP-92; read-out: pTGI (converted)) of 20 µM and a GI50 (MCF7) of 3.09 µM. The CC50 (MCF7; [1]) was greater than 100 µM, the TGI (MCF7; read-out: TGI) was greater than 100 µM and the CC50 (MCF7; [2]) was greater than 100 µM. For the same compound, the TGI (MCF7; read-out: pTGI) was greater than 100 µM, the GI50 (KM12) was 3.72 µM and the CC50 (KM12; [1]) was greater than 100 µM. For the same compound, the TGI (KM12; read-out: TGI) was 18 µM, the CC50 (KM12; [2]) was greater than 100 µM and the TGI (KM12; read-out: pTGI (converted)) was 18.2 µM. It also gave a GI50 (SNB-19) of 20 µM, a CC50 (SNB-19; [1]) greater than 100 µM and a TGI (SNB-19; read-out: TGI) greater than 100 µM. For the same compound, the CC50 (SNB-19; [2]) was greater than 100 µM, the TGI (SNB-19; read-out: pTGI) was greater than 100 µM and the GI50 (SNB-75) was 2.95 µM. It also gave a CC50 (SNB-75; [1]) greater than 100 µM, a TGI (SNB-75; read-out: TGI) of 20.5 µM and a CC50 (SNB-75; [2]) greater than 100 µM. For the same compound, the TGI (SNB-75; read-out: pTGI (converted)) was 20.4 µM, the GI50 (HOP-62) was 23.4 µM and the CC50 (HOP-62; [1]) was greater than 100 µM. It also gave a TGI (HOP-62; read-out: TGI) greater than 100 µM, a CC50 (HOP-62; [2]) greater than 100 µM and a TGI (HOP-62; read-out: pTGI) greater than 100 µM. It also gave a GI50 (HCT-15) greater than 100 µM, a CC50 (HCT-15; [1]) greater than 100 µM and a TGI (HCT-15; read-out: TGI) greater than 100 µM. The CC50 (HCT-15; [2]) was greater than 100 µM, the TGI (HCT-15; read-out: pTGI) was greater than 100 µM and the GI50 (NCI-H522) was 2.88 µM. The CC50 (NCI-H522; [1]) was greater than 100 µM, the TGI (NCI-H522; read-out: TGI) was 16.9 µM and the CC50 (NCI-H522; [2]) was greater than 100 µM. For the same compound, the TGI (NCI-H522; read-out: pTGI (converted)) was 17 µM, the GI50 (OVCAR-8) was 21.4 µM and the CC50 (OVCAR-8; [1]) was greater than 100 µM. It also gave a TGI (OVCAR-8; read-out: TGI) greater than 100 µM, a CC50 (OVCAR-8; [2]) greater than 100 µM and a TGI (OVCAR-8; read-out: pTGI) greater than 100 µM. For the same compound, the GI50 (SK-MEL-5) was 14.1 µM, the CC50 (SK-MEL-5; [1]) was greater than 100 µM and the TGI (SK-MEL-5; read-out: TGI) was greater than 100 µM. It also gave a CC50 (SK-MEL-5; [2]) greater than 100 µM, a TGI (SK-MEL-5; read-out: pTGI) greater than 100 µM and a GI50 (NCI/ADR-RES) of 22.4 µM. It also gave a CC50 (NCI/ADR-RES; [1]) greater than 100 µM and a TGI (NCI/ADR-RES; read-out: TGI) greater than 100 µM.
